Activity calls are given as the source filed them. No cut-off for these calls is given here.
Columns and labels:
[1] = Half life in mouse liver microsomes; assay type: ADME
Summary of the method: (§1)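 Incubated with human or mouse liver microsomes; the read-out was intrinsic clearance alongside half-life, given in hours.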

[2] = Efflux ratio of permeability in MDCK cells; assay type: ADME, cell-based, Canis lupus familiaris; conditions: dog
Summary of the method: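 Permeability measured across a confluent MDCK cell monolayer, with the efflux ratio reported alongside the permeability value.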

[3] = target: Tyrosine-protein kinase ZAP-70 (Homo sapiens) (UniProt P43403); assay: Inhibition of partial length human ZAP70 expressed in mammalian system at 1 uM
Summary of the method: (§2)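 Single-concentration screen across a panel of 97 kinases, with the test compound at 1 uM.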

NCI-H460 = assay: Antiproliferative activity against human NCI-H460 cells assessed as change in phenotypic response measured after prolonged treatment; assay type: functional, cell-based
[4] = Cytotoxicity against human WI38 cells assessed as change in phenotypic response up to 50 uM; assay type: cell-based; conditions: wi-38
[5] = Half life in human liver microsomes; assay type: ADME; summary of the method: as §1
[6] = Intrinsic clearance in mouse liver microsomes; assay type: ADME
[7] = target: Dual specificity mitogen-activated protein kinase kinase 1 (Homo sapiens) (UniProt Q02750); assay: Inhibition of partial length human MEK1 expressed in mammalian system at 1 uM
Summary of the method: (§3)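 Single-point screen within a 97-kinase profiling panel, with the test compound at 1 µM.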

[8] = target: Serine/threonine-protein kinase RIO2 (Homo sapiens) (UniProt Q9BVS4); assay: Inhibition of partial length human RIOK2 expressed in mammalian system at 1 uM; summary of the method: as §2
[9] = target: Mitogen-activated protein kinase kinase kinase 4 (Homo sapiens) (UniProt Q9Y6R4); assay: Inhibition of partial length human MAP3K4 expressed in bacterial system at 1 uM; summary of the method: as §3
[10] = target: Angiopoietin-1 receptor (Homo sapiens) (UniProt Q02763); assay: Inhibition of partial length human TIE2 expressed in bacterial system at 1 uM; summary of the method: as §2
[11] = target: Macrophage colony-stimulating factor 1 receptor (Homo sapiens) (UniProt P07333); assay: Inhibition of partial length human CSF1R expressed in bacterial system at 1 uM; summary of the method: as §3
[12] = target: MAP kinase-interacting serine/threonine-protein kinase 2 (Homo sapiens) (UniProt Q9HBH9); assay: Inhibition of partial length human MKNK2 expressed in mammalian system at 1 uM; summary of the method: as §2
[13] = target: Serine/threonine-protein kinase PAK 2 (Homo sapiens) (UniProt Q13177); assay: Inhibition of partial length human PAK2 expressed in bacterial system at 1 uM; summary of the method: as §2
[14] = target: ALK tyrosine kinase receptor (Homo sapiens) (UniProt Q9UM73); assay: Inhibition of partial length human ALK expressed in mammalian system at 1 uM; summary of the method: as §3

Chain of Tyrosine-protein kinase ZAP-70 (Homo sapiens) (P43403 whole entry): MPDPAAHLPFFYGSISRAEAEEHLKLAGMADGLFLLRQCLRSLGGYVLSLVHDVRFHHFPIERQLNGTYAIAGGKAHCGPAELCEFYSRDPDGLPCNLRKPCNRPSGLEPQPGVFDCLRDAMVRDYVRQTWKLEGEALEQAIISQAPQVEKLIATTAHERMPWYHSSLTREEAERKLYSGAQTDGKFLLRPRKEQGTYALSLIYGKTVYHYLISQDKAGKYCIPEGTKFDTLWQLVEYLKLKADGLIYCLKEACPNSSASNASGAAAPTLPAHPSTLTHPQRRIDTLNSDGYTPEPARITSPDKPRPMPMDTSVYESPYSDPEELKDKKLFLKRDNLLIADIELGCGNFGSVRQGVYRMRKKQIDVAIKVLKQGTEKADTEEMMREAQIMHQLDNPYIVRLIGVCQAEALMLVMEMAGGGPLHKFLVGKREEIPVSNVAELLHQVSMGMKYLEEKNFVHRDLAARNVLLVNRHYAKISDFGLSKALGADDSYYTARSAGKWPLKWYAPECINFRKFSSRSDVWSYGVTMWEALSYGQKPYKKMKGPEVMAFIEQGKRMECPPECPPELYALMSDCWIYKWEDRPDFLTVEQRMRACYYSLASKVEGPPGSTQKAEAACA
Chain of MAP kinase-interacting serine/threonine-protein kinase 2 (Homo sapiens) (Q9HBH9 whole entry, looked up): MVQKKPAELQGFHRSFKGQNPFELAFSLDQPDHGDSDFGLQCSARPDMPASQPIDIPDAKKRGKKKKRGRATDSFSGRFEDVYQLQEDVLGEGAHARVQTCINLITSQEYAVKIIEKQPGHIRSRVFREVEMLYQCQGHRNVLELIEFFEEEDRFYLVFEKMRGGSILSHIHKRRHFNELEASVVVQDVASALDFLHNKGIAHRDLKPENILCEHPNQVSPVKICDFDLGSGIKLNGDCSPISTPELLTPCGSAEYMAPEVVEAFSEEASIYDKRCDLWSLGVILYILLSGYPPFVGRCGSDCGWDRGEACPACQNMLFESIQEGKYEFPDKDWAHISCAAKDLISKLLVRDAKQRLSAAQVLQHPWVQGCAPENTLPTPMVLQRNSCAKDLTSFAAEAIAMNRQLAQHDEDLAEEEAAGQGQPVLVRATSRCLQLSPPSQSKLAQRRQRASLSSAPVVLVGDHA
Chain of Mitogen-activated protein kinase kinase kinase 4 (Homo sapiens) (Q9Y6R4 whole entry): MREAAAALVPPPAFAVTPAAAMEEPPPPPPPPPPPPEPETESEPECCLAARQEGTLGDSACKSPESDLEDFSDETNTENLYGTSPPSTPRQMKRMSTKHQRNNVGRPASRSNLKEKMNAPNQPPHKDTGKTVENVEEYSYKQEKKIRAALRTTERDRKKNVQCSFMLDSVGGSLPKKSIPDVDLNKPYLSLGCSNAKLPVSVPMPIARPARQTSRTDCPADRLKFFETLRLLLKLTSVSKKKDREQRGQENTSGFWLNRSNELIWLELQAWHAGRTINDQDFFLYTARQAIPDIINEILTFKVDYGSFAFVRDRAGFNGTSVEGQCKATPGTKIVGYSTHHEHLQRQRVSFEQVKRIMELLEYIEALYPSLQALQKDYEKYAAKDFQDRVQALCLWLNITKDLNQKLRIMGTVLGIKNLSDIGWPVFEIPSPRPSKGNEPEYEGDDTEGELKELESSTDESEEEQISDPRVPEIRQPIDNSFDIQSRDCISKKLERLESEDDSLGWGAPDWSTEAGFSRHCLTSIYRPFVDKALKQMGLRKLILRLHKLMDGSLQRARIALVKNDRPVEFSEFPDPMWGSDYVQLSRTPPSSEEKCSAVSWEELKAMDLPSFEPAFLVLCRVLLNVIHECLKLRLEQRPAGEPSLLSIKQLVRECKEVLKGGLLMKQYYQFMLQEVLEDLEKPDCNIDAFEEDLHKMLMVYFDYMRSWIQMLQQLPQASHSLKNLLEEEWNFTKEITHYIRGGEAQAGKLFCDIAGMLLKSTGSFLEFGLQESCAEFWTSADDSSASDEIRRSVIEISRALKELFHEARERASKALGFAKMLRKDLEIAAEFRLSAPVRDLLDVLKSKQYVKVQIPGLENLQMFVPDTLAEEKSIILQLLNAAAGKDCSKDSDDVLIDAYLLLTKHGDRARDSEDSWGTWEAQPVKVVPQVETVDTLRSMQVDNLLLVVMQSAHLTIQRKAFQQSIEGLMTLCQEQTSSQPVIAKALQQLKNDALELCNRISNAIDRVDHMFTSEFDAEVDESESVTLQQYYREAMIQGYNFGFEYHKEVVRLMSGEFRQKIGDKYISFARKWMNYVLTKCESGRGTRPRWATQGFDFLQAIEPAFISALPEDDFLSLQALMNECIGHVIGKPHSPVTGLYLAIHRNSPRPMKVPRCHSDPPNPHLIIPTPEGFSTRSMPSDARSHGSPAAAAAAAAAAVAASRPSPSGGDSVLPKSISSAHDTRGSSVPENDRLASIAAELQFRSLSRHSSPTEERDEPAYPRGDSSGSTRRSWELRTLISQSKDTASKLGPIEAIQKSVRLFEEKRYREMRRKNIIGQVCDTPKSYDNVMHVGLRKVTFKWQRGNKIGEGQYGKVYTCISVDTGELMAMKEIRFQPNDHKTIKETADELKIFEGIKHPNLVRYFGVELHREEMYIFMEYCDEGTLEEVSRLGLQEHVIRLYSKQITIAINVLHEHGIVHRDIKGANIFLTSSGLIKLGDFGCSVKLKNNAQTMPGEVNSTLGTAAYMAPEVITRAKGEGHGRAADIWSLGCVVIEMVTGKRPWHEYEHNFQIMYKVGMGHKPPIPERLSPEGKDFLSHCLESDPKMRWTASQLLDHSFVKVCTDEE
Chain of Angiopoietin-1 receptor (Homo sapiens) (Q02763 whole entry): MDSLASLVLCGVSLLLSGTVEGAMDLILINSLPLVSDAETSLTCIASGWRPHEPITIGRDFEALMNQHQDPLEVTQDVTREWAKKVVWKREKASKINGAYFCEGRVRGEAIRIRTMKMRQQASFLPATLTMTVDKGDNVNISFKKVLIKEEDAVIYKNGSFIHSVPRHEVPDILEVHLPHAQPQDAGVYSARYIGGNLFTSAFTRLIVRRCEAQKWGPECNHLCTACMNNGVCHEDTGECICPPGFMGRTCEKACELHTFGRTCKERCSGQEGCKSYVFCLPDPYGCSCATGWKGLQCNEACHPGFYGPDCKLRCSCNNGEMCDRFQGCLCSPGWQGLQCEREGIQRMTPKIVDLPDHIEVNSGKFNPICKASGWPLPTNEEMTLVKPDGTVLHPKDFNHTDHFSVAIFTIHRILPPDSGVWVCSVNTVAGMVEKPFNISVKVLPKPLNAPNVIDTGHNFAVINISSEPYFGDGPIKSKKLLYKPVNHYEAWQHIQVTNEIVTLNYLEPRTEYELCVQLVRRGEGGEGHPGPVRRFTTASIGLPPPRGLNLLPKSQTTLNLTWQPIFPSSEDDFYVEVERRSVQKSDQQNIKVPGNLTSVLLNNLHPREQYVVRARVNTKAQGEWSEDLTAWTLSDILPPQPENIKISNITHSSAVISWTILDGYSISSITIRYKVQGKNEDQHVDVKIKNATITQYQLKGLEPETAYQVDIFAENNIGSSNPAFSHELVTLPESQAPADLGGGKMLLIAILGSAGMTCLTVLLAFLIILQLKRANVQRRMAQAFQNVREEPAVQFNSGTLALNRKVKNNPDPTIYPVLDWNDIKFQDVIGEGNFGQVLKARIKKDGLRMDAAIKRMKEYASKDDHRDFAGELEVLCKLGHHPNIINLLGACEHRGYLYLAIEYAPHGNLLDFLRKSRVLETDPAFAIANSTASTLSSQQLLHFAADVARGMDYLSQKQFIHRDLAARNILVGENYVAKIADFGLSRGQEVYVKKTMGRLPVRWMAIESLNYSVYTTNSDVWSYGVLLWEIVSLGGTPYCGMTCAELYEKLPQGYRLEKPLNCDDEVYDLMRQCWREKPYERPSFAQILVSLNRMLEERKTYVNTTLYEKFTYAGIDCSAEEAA
Chain of Macrophage colony-stimulating factor 1 receptor (Homo sapiens) (P07333 whole entry): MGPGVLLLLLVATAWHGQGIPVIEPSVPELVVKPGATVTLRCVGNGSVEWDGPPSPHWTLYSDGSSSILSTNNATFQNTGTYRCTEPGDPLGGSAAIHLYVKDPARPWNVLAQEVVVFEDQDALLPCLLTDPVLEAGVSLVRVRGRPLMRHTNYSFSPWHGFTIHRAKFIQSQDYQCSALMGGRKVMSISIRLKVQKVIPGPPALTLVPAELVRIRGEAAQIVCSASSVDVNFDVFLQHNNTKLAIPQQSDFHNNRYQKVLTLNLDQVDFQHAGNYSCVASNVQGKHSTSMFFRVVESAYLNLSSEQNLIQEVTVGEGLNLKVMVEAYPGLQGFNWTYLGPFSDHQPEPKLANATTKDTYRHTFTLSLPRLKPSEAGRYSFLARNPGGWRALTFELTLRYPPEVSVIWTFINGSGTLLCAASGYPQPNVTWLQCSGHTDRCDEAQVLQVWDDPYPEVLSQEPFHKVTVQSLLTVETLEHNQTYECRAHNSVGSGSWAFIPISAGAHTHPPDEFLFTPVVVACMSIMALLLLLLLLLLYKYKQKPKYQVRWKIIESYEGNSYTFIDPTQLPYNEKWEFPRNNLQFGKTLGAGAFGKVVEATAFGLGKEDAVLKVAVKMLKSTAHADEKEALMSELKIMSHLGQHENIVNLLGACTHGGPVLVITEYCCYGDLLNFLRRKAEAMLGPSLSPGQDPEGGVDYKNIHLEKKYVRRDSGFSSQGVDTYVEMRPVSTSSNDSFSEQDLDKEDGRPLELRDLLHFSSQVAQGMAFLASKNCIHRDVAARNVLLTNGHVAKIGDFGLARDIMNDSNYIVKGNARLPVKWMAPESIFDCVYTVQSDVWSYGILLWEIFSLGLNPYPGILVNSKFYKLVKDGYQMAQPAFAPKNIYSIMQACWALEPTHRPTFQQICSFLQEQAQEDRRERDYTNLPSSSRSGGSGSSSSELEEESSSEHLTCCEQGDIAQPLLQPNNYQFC

**Q.** With `Cc1cnc(N)nc1OCC(C)(C)CO` as the compound, how does the half-life [1] read?
**A.** Its half-life is 1.5 h.

**Q.** What about the efflux ratio [2] of the same compound?
**A.** The efflux ratio was 0.8.

**Q.** And the inhibition [3]?
**A.** The inhibition was “inactive”.

**Q.** And the Activity (NCI-H460)?
**A.** The Activity was “inactive”.

**Q.** What about the Activity [4] of the same compound?
**A.** The Activity was “Non-toxic”.

**Q.** And the half-life [5]?
**A.** The half-life was 5.5 h.

**Q.** And the CLH [6]?
**A.** The CLH was 60 µL/min/mg.

**Q.** And the inhibition [7]?
**A.** Its inhibition is “inactive”.

**Q.** And the inhibition [8]?
**A.** Its inhibition is “inactive”.

**Q.** And the inhibition [9]?
**A.** Its inhibition is “inactive”.

**Q.** And the inhibition [10]?
**A.** The inhibition was “inactive”.

**Q.** And the inhibition [11]?
**A.** The inhibition was “inactive”.

**Q.** What about the inhibition [12] of the same compound?
**A.** The inhibition was “inactive”.

**Q.** And the inhibition [13]?
**A.** The inhibition was “inactive”.

**Q.** What about the inhibition [14] of the same compound?
**A.** The inhibition was “inactive”.

Source: ChEMBL document CHEMBL3779767, “Identification of potent and selective MTH1 inhibitors” (Bioorg Med Chem Lett, 2016)
